# Laboratory results published in ChEMBL document CHEMBL5034012, “Procainamide-SAHA Fused Inhibitors of hHDAC6 Tackle Multidrug-Resistant Malaria Parasites” (J Med Chem, 2021).
# Active and inactive are the calls of the source. The rule behind the calls is not given here.
# Legend:
# Plasmodium falciparum [1] = assay: Antiplasmodial activity against Plasmodium falciparum 3D7 assessed as time to kill initial parasite load at 10 times IC50 concentration; assay type: functional
# Summary of the method: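 Parasite reduction rate assay on 3D7 cultures containing mostly rings, with DHA and pyrimethamine as references. Exposure windows of 6, 24, 48, 72 and 96h; cells then washed, serially diluted 1/3 in fresh RBC and grown 3 weeks before SYBR-green I read-out. Number of wells with growth gives viable parasites per time point, per Sanz et al. One experiment in duplicate.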
# Plasmodium falciparum [2] = assay: Antiplasmodial activity against synchronized ring stage Plasmodium falciparum 3D7 assessed as parasite reduction over one cycle upto 48 hrs at 10 times IC50 concentration; assay type: functional; conditions: time hrs <=48
# Summary of the method: (§1)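 3D7 culture of mostly rings exposed to drug for 6, 24, 48, 72 or 96h. Then washed, serially diluted 1/3 in fresh RBC and grown 3 weeks. Growth read by SYBR-green I. Number of wells with growth used to back-calculate viable parasites at each time point and derive growth parameters. One experiment, run in duplicate.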
# Plasmodium falciparum [3] = assay: Antiplasmodial activity against synchronized ring stage Plasmodium falciparum 3D7 assessed as parasite reduction rate in lag phase by measuring time required to achieve maximum speed of action at 10 times IC50 concentration; assay type: functional; summary of the method: as §1
# Plasmodium falciparum [4] = assay: Antiplasmodial activity against asynchronous asexual culture of Plasmodium falciparum NF54 assessed as parasite growth inhibition; assay type: functional, organism-based
# Summary of the method: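 Asynchronous asexual NF54 cultures exposed to 7-point, 2-step serial dilutions starting at 500nM. DHA served as positive control, DMSO as negative. IC50 interpolated from three independent experiments run in triplicate.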
# HepG2 = assay: cells; assay type: functional, cell-based; conditions: Homo sapiens, HepG2, 72 h
# HL-60 [5] = assay: cells; assay type: functional, cell-based; conditions: Homo sapiens, HL-60, 72 h
# Histone deacetylase = assay: Inhibition of human HDAC using human HeLa cell nuclear extract measured after 60 mins by fluorescence assay; assay type: tissue-based
# Plasmodium falciparum [6] = assay: Antiplasmodial activity against Plasmodium falciparum stage IIb-III gametocytes assessed as abnormal morphology by measuring rounded/swollen at highest concentration measured after 72 hrs using Geimsa staining based assay; assay type: functional
# Summary of the method: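 Day-4 stage IIb-III gametocytes (asexuals removed by N-acetyl glucosamine), about 1% gametocytemia at 2% hematocrit, treated 72h at 10, 5, 1 or 0.5 µM against 0.1% DMSO. Then washed and recultured with daily medium changes. Morphology and parasitemia scored daily on Giemsa-stained thin smears.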
# Plasmodium falciparum [7] = assay: Antiplasmodial activity against Plasmodium falciparum NF54 late stage IV-V gametocytes assessed as reduction in number of exflagellation centers in at 1 uM treated for 72 hrs; assay type: functional, organism-based
# Summary of the method: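 Synchronous gametocytes induced; asexual forms removed with N-acetyl glucosamine for 5 days. Day-9 stage IV-V gametocytes, about 1% gametocytemia at 2% hematocrit, treated 72h at 10, 5, 1 or 0.5 µM against 0.1% DMSO. Then washed and recultured with daily medium changes. […], pelleted cells mixed 1:1 with human serum. Exflagellation centers counted over ≥10 fields at 40× within one hour. Two independent experiments; one-way ANOVA.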
# HL-60 [8] = assay: Cytotoxicity against human HL-60 cells assessed as inhibition of cell proliferation at 10 uM measured after 72 hrs by ATPlite assay; assay type: functional
# Summary of the method: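 Cells exposed to compound for 72h; viability read by ATPlite. DMSO control. Technical triplicates, at least two biological replicates. IC50 interpolated from the curves.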
# [9] = biological target: Histone deacetylase (Homo sapiens) (UniProt Q13547+O15379+Q9UBN7+Q92769+Q9UQL6+Q8WUI4+Q9BY41+Q96DB2+P56524+Q9UKV0+Q969S8); assay: Inhibition of human HDAC using human HeLa cell nuclear extract 1 uM by fluorescence assay
# Summary of the method: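 HeLa nuclear extract (3x10⁻³mg) incubated with compound and 43 µM Tosyl-Gly-Pro-Lys(Ac)-AMC. Buffer: 25mM Tris-HCl pH 8, 140mM NaCl, 3mM KCl, 1mM MgCl₂. Run 45 min at 37°C, then trypsin (1mg/mL) 15min at RT, then ethanol. AMC fluorescence read at ex 380/em 460nm. Background subtracted; data normalized to DMSO. Duplicates in ≥2 independent experiments.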
# Plasmodium falciparum [10] = assay: Antiplasmodial activity against Cambodian multidrug-resistant Plasmodium falciparum isolate incubated for 96 hrs measured by SYBR Green 1 assay; assay type: functional, organism-based
# Summary of the method: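 Cambodian isolates chosen by multidrug-resistance pattern, 10 per resistance type. Ring-synchronized cultures at 2% hematocrit and 1% starting parasitemia; 11-point 2-step dilutions from 500nM; 96h incubation, then SYBR-green I read-out. Mefloquine and monodesethylamodiaquine served as positive controls. Triplicate wells, one biological replicate per isolate.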
SMILES,IC50 (HepG2),IC50 (HL-60 [5]),IC50 (Histone deacetylase),IC50 (Plasmodium falciparum [4]),also measured
CCc1nc(N)nc(N)c1-c1ccc(Cl)cc1 [PYRIMETHAMINE],,,,,LT99.9 (Plasmodium falciparum [1]): 44.1 h; log(activity) (Plasmodium falciparum [2]): 3.57; Time (Plasmodium falciparum [3]): 24 h
C[C@H]1[C@@H](O)O[C@@H]2O[C@@]3(C)CC[C@H]4[C@H](C)CC[C@@H]1[C@@]24OO3 [ARTENIMOL],,,,0.003 µM,LT99.9 (Plasmodium falciparum [1]): 21.2 h; log(activity) (Plasmodium falciparum [2]): 5.12; Time (Plasmodium falciparum [3]): 0 h
O=C(CCCCCCC(=O)Nc1ccccc1)NO [VORINOSTAT],,,,,Activity (Plasmodium falciparum [6]): <=90%; Activity (Plasmodium falciparum [7]): inactive
CCN(CC)CCNC(=O)c1ccc(NC(=O)CCCCC(=O)NO)cc1,,,,0.41 µM,inhibition [9]: 60%
CCNCc1cc(Nc2ccnc3cc(Cl)ccc23)ccc1O [DESETHYL AMODIAQUINE],,,,,IC50 (Plasmodium falciparum [10]): 0.089 µM
CCN(CC)c1ccc(NC(=O)CCCCCCC(=O)NO)cc1,2.4 µM,2.7 µM,0.21 µM,0.239 µM,

# More lines, main results first:
IC50 (HepG2),IC50 (HL-60 [5]),IC50 (Histone deacetylase),SMILES,IC50 (Plasmodium falciparum [4]),also measured
150 µM,2.5 µM,,CC(C)(C)OC(=O)N1CCC(NC(=O)c2ccc(NC(=O)CCCCCCC(=O)NO)cc2)CC1,0.467 µM,
8.2 µM,34 µM,0.16 µM,CCN(CC)CCCNC(=O)c1ccc(NC(=O)CCCCCCC(=O)NO)cc1,0.064 µM,
26 µM,,0.23 µM,O=C(CCCCCCC(=O)Nc1ccc(C(=O)NCCN2CCOCC2)cc1)NO,0.341 µM,inhibition at 10 µM (HL-60 [8]): 40%
> 100 µM,> 10 µM,,CCC(CC)CCNC(=O)c1ccc(NC(=O)CCCCCCC(=O)NO)cc1,> 0.5 µM,
